From ChEMBL document CHEMBL1141402 (J Med Chem, 2007)
Active and inactive are the calls of the source. Residues, ends and D or L forms follow the SMILES beside them.

How the values were obtained:
[1] = target: T1, Delta-type opioid receptor (Homo sapiens, UniProt P41143); test: Activity at delta opioid receptor assessed as increase in calcium level in CHO cells by aequorin luminescence based calcium assay; type: functional, cell-based
Mus musculus [2] = species: Mus musculus; test: Antinociceptive activity in Swiss Albino mouse assessed as effect on paw licking by hot plate method at 10 ug; type: functional
In short: (§1)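 Mice given peptide i.c.v. in 0.9% NaCl, then put on a 55 ± 0.5 °C hot plate 5 min later. Latencies to paw licking, rearing and jumping recorded with a 240 s cut-off and converted to %MPE against saline control latencies. 10 mice per group; one-way ANOVA with Student-Newman-Keuls post hoc.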

Mus musculus [3] = species: Mus musculus; test: Antinociceptive activity in Swiss Albino mouse assessed as effect on jumping by hot plate method at 10 ug; type: functional; in short: as §1
Mus musculus [4] = species: Mus musculus; test: Antinociceptive activity in Swiss Albino mouse assessed as effect on rearing by hot plate method at 10 ug; type: functional; in short: as §1
[5] = target: Delta-type opioid receptor (Mus musculus) (UniProt P32300); test: (§2) Agonist activity at delta opioid receptor by inhibition of electrically evoked muscle contraction in isolated mouse vas deferens; type: functional, tissue-based
In short: (§3)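 Mouse vas deferens from adult male Swiss Webster mice (30-50 g), killed by cervical dislocation. Field stimulation used 1 ms pulse trains at 0.15 Hz. IC50 taken from the twitch-height reduction across doses.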

[6] = target: Mu-type opioid receptor (Cavia porcellus) (UniProt P97266); test: Antagonist activity at mu opioid receptor by inhibition of TAPP-induced muscle contraction in guinea pig ileum; type: functional, tissue-based
Mus musculus [7] = species: Mus musculus; test: Antagonist effect on DAMGO-induced jumping in Swiss Albino mouse by hot plate method; type: functional, organism-based
In short: (§4)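 Mice dosed i.c.v. into the left lateral ventricle, drugs dissolved in 0.9% NaCl; test compound given against endomorphin-2 (3 µg/animal) or DAMGO. Placed on a 55 ± 0.5 °C hot plate 5 min after injection. Latencies to paw licking, rearing and jumping recorded with a 240 s cut-off and expressed as %MPE from control (saline) and test latencies. 10 mice per group; two-way ANOVA with Student-Newman-Keuls.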

[8] = target: Delta-type opioid receptor (Mus musculus) (UniProt P32300); test: Antagonist activity at delta opioid receptor by inhibition of DPDPE-induced muscle contraction in isolated mouse vas deferens; type: functional, tissue-based
Mus musculus [9] = species: Mus musculus; test: Antagonist effect on DAMGO-induced rearing in Swiss Albino mouse by hot plate method; type: functional, organism-based; in short: as §4
Mus musculus [10] = species: Mus musculus; test: Antagonist effect on endomorphin-2-induced paw licking in Swiss Albino mouse by hot plate method; type: functional, organism-based; in short: as §4
Mus musculus [11] = species: Mus musculus; test: Antagonist effect on endomorphin-2-induced jumping in Swiss Albino mouse by hot plate method; type: functional, organism-based; in short: as §4
Mus musculus [12] = species: Mus musculus; test: Antagonist effect on endomorphin-2-induced rearing in Swiss Albino mouse by hot plate method; type: functional, organism-based; in short: as §4
Mus musculus [13] = species: Mus musculus; test: Antagonist effect on DAMGO-induced paw licking in Swiss Albino mouse by hot plate method; type: functional, organism-based; in short: as §4
[14] = target: Mu-type opioid receptor (Cavia porcellus) (UniProt P97266); test: Agonist activity at mu opioid receptor by inhibition of TAPP-induced muscle contraction in guinea pig ileum at upto 10 uM; type: functional, tissue-based
In short: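 A 2-3 cm segment taken at least 10 cm from the ileocecal junction and mounted in a 20 mL bath of modified Krebs' buffer (NaCl 150, KCl 4.3, CaCl2 1.25, MgCl2 1.0, NaH2PO4 1.7, NaHCO3 25.0, glucose 11.0 mM). Buffer gassed with 95% O2/5% CO2 at 37 °C. Stimulated at 10 pulses/min, 4 ms each, with force-transducer recording. IC50 obtained by regression of the concentration-response curve.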

Mu-type opioid receptor [15] = target: Mu-type opioid receptor (Rattus norvegicus, UniProt P33535); test: Displacement of [3H]DAMGO from mu opioid receptor in rat brain membrane; type: cell membranes
In short: (§5)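 Rat brain membranes incubated for 2 h at 0 °C with [3H]DAMGO (0.72 nM; µ) or [3H]DSLET (0.78 nM; δ). IC50 read from log dose-displacement curves. […] Three to four determinations.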

Mu-type opioid receptor [16] = target: Mu-type opioid receptor (Cavia porcellus, UniProt P97266); test: Agonist activity at mu opioid receptor by inhibition of electrically evoked muscle contraction in guinea pig ileum; type: functional, tissue-based
Mu-type opioid receptor [17] = target: Mu-type opioid receptor (Homo sapiens, UniProt P35372); test: Activity at mu opioid receptor assessed as increase in calcium level in CHO cells by aequorin luminescence based calcium assay; type: functional, cell-based
[18] = target: T1, Delta-type opioid receptor; test: Antagonist activity against delta opioid receptor assessed as effect on deltorphin-2-induced calcium response in CHO cells by aequorin luminescence based calcium assay; type: functional, cell-based; settings: read-out: pA2 (converted)
In short: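 CHO cells expressing DOR and aequorin. Compounds in BSA medium, then 25 000 cells injected per well. Luminescence recorded for 30 s, cells lysed with 0.3% Triton X-100 and read for a further 15 s. Signal given as fractional luminescence (agonist peak over agonist plus lysis total), from concentration-response curves. Three independent experiments, each in duplicate.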

[19] = target: Delta-type opioid receptor (Mus musculus, UniProt P32300); test: as §2; type: functional, tissue-based; in short: as §3
[20] = target: Delta-type opioid receptor (Rattus norvegicus, UniProt P33533); test: Displacement of [3H]DSLET from delta opioid receptor in rat brain membrane; type: cell membranes; in short: as §5
Delta-type opioid receptor (Rattus norvegicus, UniProt P33533), sequence (P33533 whole entry): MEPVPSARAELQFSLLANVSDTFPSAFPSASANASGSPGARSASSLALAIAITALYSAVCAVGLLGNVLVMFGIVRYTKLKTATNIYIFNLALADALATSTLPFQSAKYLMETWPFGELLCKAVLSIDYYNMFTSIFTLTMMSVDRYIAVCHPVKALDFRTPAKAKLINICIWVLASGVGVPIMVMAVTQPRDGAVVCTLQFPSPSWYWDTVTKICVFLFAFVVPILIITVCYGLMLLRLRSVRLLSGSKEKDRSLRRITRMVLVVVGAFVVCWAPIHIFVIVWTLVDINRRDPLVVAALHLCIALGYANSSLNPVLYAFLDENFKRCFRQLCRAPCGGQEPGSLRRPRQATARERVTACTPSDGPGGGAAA

Mu-type opioid receptor (Cavia porcellus, UniProt P97266), sequence (P97266 whole entry): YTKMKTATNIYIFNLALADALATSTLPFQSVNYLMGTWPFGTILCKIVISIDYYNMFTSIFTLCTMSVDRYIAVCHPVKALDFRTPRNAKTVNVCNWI
Mu-type opioid receptor (Cavia porcellus), sequence (P97266 whole entry): as above
Delta-type opioid receptor (Mus musculus), sequence (P32300 whole entry): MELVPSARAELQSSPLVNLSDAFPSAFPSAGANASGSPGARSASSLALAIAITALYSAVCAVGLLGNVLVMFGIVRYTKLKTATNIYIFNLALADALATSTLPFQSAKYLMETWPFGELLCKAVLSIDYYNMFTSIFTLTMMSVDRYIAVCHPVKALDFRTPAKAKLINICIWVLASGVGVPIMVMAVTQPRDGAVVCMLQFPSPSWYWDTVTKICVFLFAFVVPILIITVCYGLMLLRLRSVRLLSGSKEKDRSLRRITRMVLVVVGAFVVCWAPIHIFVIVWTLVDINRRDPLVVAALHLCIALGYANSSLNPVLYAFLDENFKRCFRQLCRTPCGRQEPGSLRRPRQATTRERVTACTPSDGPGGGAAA
Mu-type opioid receptor (Rattus norvegicus, UniProt P33535), sequence (P33535 whole entry): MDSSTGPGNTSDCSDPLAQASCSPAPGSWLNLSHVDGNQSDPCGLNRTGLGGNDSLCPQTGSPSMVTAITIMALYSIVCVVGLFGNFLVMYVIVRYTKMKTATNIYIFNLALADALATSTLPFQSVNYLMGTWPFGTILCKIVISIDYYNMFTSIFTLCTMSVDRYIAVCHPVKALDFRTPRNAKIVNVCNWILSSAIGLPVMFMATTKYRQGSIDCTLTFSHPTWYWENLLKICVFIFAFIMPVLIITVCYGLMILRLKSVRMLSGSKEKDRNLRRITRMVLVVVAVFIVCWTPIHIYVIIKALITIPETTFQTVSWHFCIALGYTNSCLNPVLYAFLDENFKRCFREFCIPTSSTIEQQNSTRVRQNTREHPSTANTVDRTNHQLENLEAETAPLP
Mu-type opioid receptor (Homo sapiens, UniProt P35372), sequence (P35372 whole entry): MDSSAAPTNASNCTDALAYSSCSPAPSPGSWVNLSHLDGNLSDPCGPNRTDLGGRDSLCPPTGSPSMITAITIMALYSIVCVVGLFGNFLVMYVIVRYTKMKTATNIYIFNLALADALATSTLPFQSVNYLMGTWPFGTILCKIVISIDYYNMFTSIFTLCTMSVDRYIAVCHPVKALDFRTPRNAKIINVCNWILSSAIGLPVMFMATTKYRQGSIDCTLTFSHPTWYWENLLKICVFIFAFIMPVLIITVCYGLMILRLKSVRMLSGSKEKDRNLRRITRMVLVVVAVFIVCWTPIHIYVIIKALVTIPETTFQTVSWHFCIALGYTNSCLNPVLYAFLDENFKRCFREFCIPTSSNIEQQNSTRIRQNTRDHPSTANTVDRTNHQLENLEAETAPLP
T1 sequence (P41143 whole entry): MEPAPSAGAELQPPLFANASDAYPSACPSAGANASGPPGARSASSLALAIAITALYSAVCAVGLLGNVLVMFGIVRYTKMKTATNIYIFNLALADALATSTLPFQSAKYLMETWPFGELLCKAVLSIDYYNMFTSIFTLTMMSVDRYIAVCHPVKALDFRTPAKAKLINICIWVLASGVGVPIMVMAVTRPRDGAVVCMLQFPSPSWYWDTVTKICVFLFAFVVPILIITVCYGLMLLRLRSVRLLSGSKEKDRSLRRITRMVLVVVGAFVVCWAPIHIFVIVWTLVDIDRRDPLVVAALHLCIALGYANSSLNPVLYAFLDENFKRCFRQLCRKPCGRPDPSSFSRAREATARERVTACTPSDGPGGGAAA
Delta-type opioid receptor (Mus musculus, UniProt P32300), sequence (P32300 whole entry): as the sequence (P32300 whole entry) above

## NC(=O)[C@@H](Cc1ccc2ccccc2c1)NC(=O)[C@H](Cc1ccccc1)NC(=O)[C@@H]1CCCN1C(=O)[C@@H](N)Cc1ccc(O)cc1 (HELM PEPTIDE1{Y.P.F.[O=C([C@@H](Cc1ccc2ccccc2c1)N[*:1])[*:2]].[am]}$$$$V2.0)
[1]
  EC50: > 1000 nM
Mus musculus [2]
  Activity: 0.13%
Mus musculus [3]
  Activity: 2.5%
Mus musculus [4]
  Activity: 0.09%
[5]
  Activity: inactive
[6]
  Ke: 1260 nM

## Cc1cc(O)cc(C)c1C[C@H](N)C(=O)N1CCC[C@H]1C(=O)N[C@@H](Cc1ccccc1)C(=O)N[C@H](Cc1cccc2ccccc12)C(N)=O [listing 1 of 2 here]
Mus musculus [2]
  Activity: 0.13%
Mus musculus [3]
  Activity: 2.73%
Mus musculus [4]
  Activity: 1.06%

## NC(=O)[C@H](Cc1ccccc1)NC(=O)[C@H](Cc1c[nH]c2ccccc12)NC(=O)[C@@H]1CCCN1C(=O)[C@@H](N)Cc1ccc(O)cc1 [ENDOMORPHIN-1]
Mus musculus [2]
  Activity: 5.99%
Mus musculus [3]
  Activity: 40.8%
Mus musculus [4]
  Activity: 12%

## Cc1cc(C[C@H](N)C(=O)N2CCC[C@H]2C(=O)N[C@@H](Cc2ccccc2)C(=O)N[C@H](Cc2cccc3ccccc23)C(N)=O)cc(C)c1O
Mus musculus [7]
  Activity: Dose-dependent effect
[8]
  Ke: 227 nM
Mus musculus [9]
  Activity: Dose-dependent effect
Mus musculus [10]
  Activity: Dose-dependent effect
Mus musculus [11]
  Activity: Dose-dependent effect
Mus musculus [12]
  Activity: Dose-dependent effect
Mus musculus [13]
  Activity: Dose-dependent effect
[6]
  Ke: 14.9 nM

## Cc1cc(O)cc(C)c1C[C@H](N)C(=O)N1CCC[C@H]1C(=O)N[C@@H](Cc1ccccc1)C(=O)N[C@H](Cc1ccc2ccccc2c1)C(N)=O (HELM PEPTIDE1{[Cc1cc(O)cc(C)c1C[C@H](N)C(=O)[*:2]].P.F.[O=C([C@@H](Cc1ccc2ccccc2c1)N[*:1])[*:2]].[am]}$$$$V2.0)
[1]
  EC50: 15.5 nM
Mus musculus [7]
  Activity: Dose-dependent effect
Mus musculus [2]
  Activity: 0.09%
Mus musculus [3]
  Activity: 1.54%
Mus musculus [4]
  Activity: 0.18%
[8]
  Ke: 250 nM
Mus musculus [9]
  Activity: Dose-dependent effect
Mus musculus [10]
  Activity: Dose-dependent effect
Mus musculus [11]
  Activity: Dose-dependent effect
[14]
  Activity: inactive
Mus musculus [12]
  Activity: Dose-dependent effect
Mu-type opioid receptor [15]
  Ki: 1.52 nM
Mus musculus [13]
  Activity: Dose-dependent effect
[6]
  Ke: 5.86 nM

## Cc1cc(C[C@H](N)C(=O)N2CCC[C@H]2C(=O)N[C@@H](Cc2c[nH]c3ccccc23)C(=O)N[C@H](Cc2cccc3ccccc23)C(N)=O)cc(C)c1O
[8]
  Ke: 62.4 nM

## NC(=O)[C@@H](Cc1cccc2ccccc12)NC(=O)[C@H](Cc1c[nH]c2ccccc12)NC(=O)[C@@H]1CCCN1C(=O)[C@@H](N)Cc1ccc(O)cc1
[1]
  EC50: > 1000 nM
Mu-type opioid receptor [16]
  IC50: 4180 nM
[5]; filed as partial agonist
  Activity: Partial agonist
Mu-type opioid receptor [17]
  EC50: 82.1 nM

## Cc1cc(O)cc(C)c1C[C@H](N)C(=O)N1CCC[C@H]1C(=O)N[C@@H](Cc1c[nH]c2ccccc12)C(=O)N[C@H](Cc1cccc2ccccc12)C(N)=O [listing 1 of 2 here]
Mus musculus [2]
  Activity: 5.35%
Mus musculus [3]
  Activity: 23.2%
Mus musculus [4]
  Activity: 10.6%

## Cc1cc(C[C@H](N)C(=O)N2CCC[C@H]2C(=O)N[C@@H](Cc2c[nH]c3ccccc23)C(=O)N[C@H](Cc2ccc3ccccc3c2)C(N)=O)cc(C)c1O
Mus musculus [7]
  Activity: Dose-dependent effect
[5]; filed as partial agonist
  Activity: Partial agonist
Mus musculus [9]
  Activity: Dose-dependent effect
Mus musculus [10]
  Activity: Dose-dependent effect
Mus musculus [11]
  Activity: Dose-dependent effect
[14]
  Activity: inactive
Mus musculus [12]
  Activity: Dose-dependent effect
Mus musculus [13]
  Activity: Dose-dependent effect
[6]
  Ke: 8.27 nM

## Cc1cc(O)cc(C)c1C[C@H](N)C(=O)N1CCC[C@H]1C(=O)N[C@@H](Cc1c[nH]c2ccccc12)C(=O)N[C@H](Cc1ccc2ccccc2c1)C(N)=O (HELM PEPTIDE1{[Cc1cc(O)cc(C)c1C[C@H](N)C(=O)[*:2]].P.W.[O=C([C@@H](Cc1ccc2ccccc2c1)N[*:1])[*:2]].[am]}$$$$V2.0) [listing 1 of 2 here]
[1]
  EC50: 29.3 nM
Mu-type opioid receptor [15]
  Ki: 2.38 nM

## Cc1cc(O)cc(C)c1C[C@H](N)C(=O)N1CCC[C@H]1C(=O)N[C@@H](Cc1c[nH]c2ccccc12)C(=O)N[C@H](Cc1ccc2ccccc2c1)C(N)=O (HELM PEPTIDE1{[Cc1cc(O)cc(C)c1C[C@H](N)C(=O)[*:2]].P.W.[O=C([C@@H](Cc1ccc2ccccc2c1)N[*:1])[*:2]].[am]}$$$$V2.0) [listing 2 of 2 here]
Mus musculus [2]
  Activity: 0.17%
Mus musculus [3]
  Activity: 0.58%
Mus musculus [4]
  Activity: 0.49%

## NC(=O)[C@@H](Cc1ccc2ccccc2c1)NC(=O)[C@H](Cc1c[nH]c2ccccc12)NC(=O)[C@@H]1CCCN1C(=O)[C@@H](N)Cc1ccc(O)cc1
[1]
  EC50: > 1000 nM
Mu-type opioid receptor [16]
  IC50: 3470 nM
[5]
  IC30: 4180 nM
[5]; filed as partial agonist
  Activity: Partial agonist
Mu-type opioid receptor [17]
  EC50: 248 nM

## Cc1cc(O)cc(C)c1C[C@H](N)C(=O)N1CCC[C@H]1C(=O)N[C@@H](Cc1c[nH]c2ccccc12)C(=O)N[C@H](Cc1cccc2ccccc12)C(N)=O [listing 2 of 2 here]
Mu-type opioid receptor [16]
  IC50: 15.8 nM
[18]
  Kb: 2.57 nM
Mu-type opioid receptor [17]
  EC50: 1.15 nM

## NC(=O)[C@@H](Cc1cccc2ccccc12)NC(=O)[C@H](Cc1ccccc1)NC(=O)[C@@H]1CCCN1C(=O)[C@@H](N)Cc1ccc(O)cc1
[1]
  EC50: > 1000 nM
Mus musculus [2]
  Activity: 0%
Mus musculus [3]
  Activity: 0.8%
Mus musculus [4]
  Activity: 0.31%
[19]
  IC50: > 10000 nM
[6]
  Ke: 1250 nM

## Cc1cc(O)cc(C)c1C[C@H](N)C(=O)N1CCC[C@H]1C(=O)N[C@@H](Cc1ccccc1)C(=O)N[C@H](Cc1cccc2ccccc12)C(N)=O [listing 2 of 2 here]
[1]
  EC50: 3.55 nM
[20]
  Ki: 27.1 nM
Mu-type opioid receptor [15]
  Ki: 1.24 nM
